The source made the active and inactive calls. The rule behind the calls is not given here.
Experiments:
Lactococcus lactis [1] = assay: Binding affinity to Lactococcus lactis subsp. lactis C2 ATCC 11454 membrane surface measured after first washout with buffer by fluorescence assay; assay type: functional
Outline: (§1)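 L. lactis C2 grown 18 h at 27 °C in M17 (4% v/v inoculum). 200 µl culture, in triplicate, pelleted (9000g, 2 °C, 10 min); supernatant background subtracted. Pellet resuspended in peptide-isoluminol probe (DMF, diluted in pH 6.4 phosphate buffer, 0.01 M, 0.1 ionic strength) for 10 min at 27 °C. Fluorescence read at ex 360/em 430 nm, then repeated centrifugation/buffer washes; fraction retained calculated.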

Lactococcus lactis [2] = assay: Binding affinity to Lactococcus lactis subsp. lactis C2 ATCC 11454 membrane surface by fluorescence assay; assay type: functional; outline: as §1
Lactococcus lactis [3] = assay: Binding affinity to Lactococcus lactis subsp. lactis C2 ATCC 11454 membrane surface measured after second washout with buffer by fluorescence assay; assay type: functional; outline: as §1
Salmonella typhimurium [4] = assay: Binding affinity to Salmonella Typhimurium ATCC 14028 membrane surface by fluorescence assay; assay type: functional, organism-based; conditions: Salmonella enterica subsp. enterica serovar Typhimurium
Outline: (§2)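 Cell pellets were exposed to peptide-isoluminol probe in pH 6.4 phosphate buffer (0.01 M, 0.1 ionic strength). Probe remaining on cells was then tracked through repeated buffer wash cycles by fluorescence at ex 360/em 430 nm.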

Escherichia coli [5] = assay: Binding affinity to Escherichia coli ATCC 47076 membrane surface by fluorescence assay; assay type: functional, organism-based; outline: as §2
Staphylococcus aureus [6] = assay: Binding affinity to Staphylococcus aureus ATCC 25923 membrane surface by fluorescence assay; assay type: functional, organism-based; outline: as §2
Salmonella typhimurium [7] = assay: Binding affinity to Salmonella Typhimurium ATCC 14028 membrane surface measured after second washout with buffer by fluorescence assay; assay type: functional, organism-based; conditions: Salmonella enterica subsp. enterica serovar Typhimurium; outline: as §2
Escherichia coli [8] = assay: Binding affinity to Escherichia coli ATCC 47076 membrane surface measured after second washout with buffer by fluorescence assay; assay type: functional, organism-based; outline: as §2
Staphylococcus aureus [9] = assay: Binding affinity to Staphylococcus aureus ATCC 25923 membrane surface measured after second washout with buffer by fluorescence assay; assay type: functional, organism-based; outline: as §2
Salmonella typhimurium [10] = assay: Binding affinity to Salmonella Typhimurium ATCC 14028 membrane surface measured after fourth washout with buffer by fluorescence assay; assay type: functional, organism-based; conditions: Salmonella enterica subsp. enterica serovar Typhimurium; outline: as §2
Escherichia coli [11] = assay: Binding affinity to Escherichia coli ATCC 47076 membrane surface measured after fourth washout with buffer by fluorescence assay; assay type: functional, organism-based; outline: as §2

Activity (Lactococcus lactis [1])	Activity (Lactococcus lactis [2]) [%]	Activity (Lactococcus lactis [3])	Activity (Salmonella typhimurium [4]) [%]	Activity (Salmonella typhimurium [7])	Activity (Salmonella typhimurium [10])	Compound	Activity (Escherichia coli [5]) [%]	Activity (Staphylococcus aureus [6]) [%]	Activity (Escherichia coli [8])	Activity (Staphylococcus aureus [9])	Activity (Escherichia coli [11])
Active	15	Active	15	Active	–	CCN(CCCCCCNC(=O)COCC(=O)NC(CCC(=O)O)C(=O)NC(CCC(=O)O)C(=O)O)c1ccc2c(=O)[nH][nH]c(=O)c2c1 (centres undefined)	15	15	Active	Active	–
23%	34	10%	–	–	Active	CCN(CCCCCCNC(=O)COCC(=O)N[C@@H](CCCCN)C(=O)N[C@@H](CCCCN)C(=O)N[C@@H](CCCCN)C(=O)O)c1ccc2c(=O)[nH][nH]c(=O)c2c1	–	–	–	–	Active

Source: ChEMBL document CHEMBL1156008, “Synthesis of novel isoluminol probes and their use in rapid bacterial assays” (Bioorg Med Chem Lett, 2009)
